The record followed here is PubChem BioAssay AID720543 (The Scripps Research Institute Molecular Screening Center, 2013).

Out of some 370,000 compounds screened, about 2,000 (0.54%) were called active. Shown is part of a subset that was picked to be rich in actives. Unmarked numbers belong to inactive results.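 How the source made its calls: active means inhibition exceeding the mean over every tested compound plus 3 SD (cut at about 30% in these data); inactive means the rest.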

Sequence of (Lyso)-N-acylphosphatidylethanolamine lipase (Mus musculus) (Q8VD66 whole entry, looked up): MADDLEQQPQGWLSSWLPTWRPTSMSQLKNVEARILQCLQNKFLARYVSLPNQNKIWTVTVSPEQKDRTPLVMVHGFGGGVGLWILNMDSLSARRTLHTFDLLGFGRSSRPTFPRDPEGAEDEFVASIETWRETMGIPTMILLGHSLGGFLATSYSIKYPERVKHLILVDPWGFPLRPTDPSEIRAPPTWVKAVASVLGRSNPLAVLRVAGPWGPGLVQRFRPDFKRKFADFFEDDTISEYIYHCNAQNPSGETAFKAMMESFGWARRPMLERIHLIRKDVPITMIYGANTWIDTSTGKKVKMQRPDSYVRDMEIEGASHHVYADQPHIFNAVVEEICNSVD

The target of this assay is (Lyso)-N-acylphosphatidylethanolamine lipase (Mus musculus) (UniProt Q8VD66). Description: ABHD4 inhibitors, primary screen, biochemical, fluorescence polarization, mouse (AID 720543).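 Further: 0% = plate median of compound wells and 100% = S159A mutant with DMSO.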 The note with it: purified mABHD4, FP-Rh probe fluorescence polarization; at 8.92 µM; stronger effect = higher value. In a few lines:
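Assay system: wild-type mouse ABHD4 protein; compound: single nominal dose of 8.92 µM, 0.89% DMSO final; schedule: 45 min + 60 min at 25 °C; measured by: FP readout, ex 525 nm / em 598 nm; evaluation: % inhibition of FP-Rh probe binding versus controls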
(In general: Fluorescence polarisation rises when a labelled molecule tumbles more slowly, as on binding a larger partner.)
By inhibition is commonly meant the drop in the measured response relative to a control, in per cent. `Cc1cc(C)cc(NC(=O)N2CCC(N(C)CCC(C)C)CC2)c1`: the inhibition is -1.26%.
Then `CCCOc1cccc(C(=O)Nc2nnn(CCC)n2)c1`, with 7.16%.
Under `COc1ccc(Br)cc1/C=N/Nc1ccc(S(=O)(=O)Nc2ccccc2C(=O)O)cc1[N+](=O)[O-]` stands 38.4% (active); under `CCCC1CCC2(CCCN2CCOC(=O)NCc2ccccc2)CC1` (stereo unspecified), -7.41%; under `CCOc1ccc(/C(O)=C2\C(=O)C(=O)N(c3ccc(OC)cc3)C2c2ccccc2[N+](=O)[O-])cc1` (stereo unspecified), 5.37%.
Turning to `COc1ccc(C)cc1NC(=O)c1[nH]c(C)c(C(C)=O)c1C`, the inhibition was -2.22%.
Under `COCCCNC(NC(=O)c1ccc(C)cc1)C(Cl)(Cl)Cl` (stereo unspecified) stands -5.04%.
Under `COc1ccc(/C=C/c2nnc(NC(=O)C(C)C)s2)cc1` stands -1.43%; under `Cc1nccc(-c2ccc(-n3c(C)ccc3C)cc2)n1`, -7.18%.
`COCCNC(=S)Nc1cc(S(=O)(=O)N2CCOCC2)ccc1N1CCCCC1`: the inhibition was 1.6%.
For the molecule `Cc1cccc(-n2cnc(C(=O)Nc3cccnc3)c2)n1`, the inhibition was -2.09%.
Then `CSc1nc2sc3c(c2c(=O)[nH]1)CCc1ccccc1-3`, with 4.16%; and `C=C1c2c(Cl)ccc(O)c2C(O)=C2C(=O)[C@]3(O)C(O)=C(C(N)=O)C(=O)[C@@H](N(C)C)[C@@H]3[C@@H](O)C12` (stereo partly specified), with 69.7% (active); and `Clc1ccc(-n2c(SC/C=C/c3ccccc3)nnc2-c2ccco2)cc1`, with -10.5%.
Regarding `Cc1cc(C(=O)COc2ccccc2[N+](=O)[O-])c(C)n1-c1cccc(S(=O)(=O)N2CCOCC2)c1`, the inhibition was -5.94%.
`Oc1ccc(N2CCN(C(=S)NCc3ccccc3)CC2)cc1`: the inhibition is 14.8%.
In the case of `CCCN1C(=O)c2[nH]nc(-c3ccccc3)c2C1c1ccccc1` (stereo unspecified), the inhibition is -7.15%.
As for `CN1C(=O)c2cccc3c(N)ccc(c23)C1=O`, the inhibition was 32.9% (active).
Under `O=C1[C@@H](c2ccccc2)[C@@H](c2ccccc2)N1c1ccccc1` stands -3.86%; under `COc1cc(/C(=C/c2ccccc2)c2ccccc2)c2c(c1)oc1ccccc12`, -1.7%; under `O=C(NCc1ccccc1)[C@@H]1CCCN1C(=O)[C@@H](NS(=O)(=O)c1ccc(F)cc1F)C1CCCCC1`, -7.63%.
As for `COC(=O)c1oc2ccc(Br)cc2c1NC(C)=O`, the inhibition was 40.3% (active).
Take `O=C(c1cccc(C(F)(F)F)c1)N1CC[C@H]2[C@H](CCCN2Cc2cc(F)cc(F)c2)C1`: the inhibition is -3.78%.
Then `CC(C)CNC(=O)OCc1cn(Cc2ccc(F)cc2)nn1`, with -1.25%; and `Cc1cccc(NC(=O)C[C@H]2CC[C@H]3[C@@H](COc4ccc(NC(=O)Nc5ccccc5)cc4C(=O)N3C)O2)c1`, with 7.9%; and `O=[N+]([O-])c1cc(Br)c(O)c(/C=N/Nc2nc3ccccc3s2)c1`, with 38.8% (active).
Then `COc1ccc(OC)c(NC(=O)c2ccc3c(c2)C(=O)N(c2ccc(OC(C)=O)cc2)C3=O)c1`, with 3.91%; and `CN(C(=O)CCn1c(=S)oc2ccccc21)C1CCCCC1`, with 0.63%; and `COc1cc(/C=C2/C(=O)NN(c3cccc(Cl)c3)C2=O)cc(Br)c1O`, with 38.5% (active).
Under `CCOC(=O)/C=C/c1ccc(C(F)(F)F)cc1S(=O)(=O)NC(C)(C)C` stands -26.5%.
For the molecule `[O-][n+]1ccc(OCc2ccccc2)cc1`, the inhibition was 1.3%.
Under `Oc1ccc(N=Cc2sc3ccccc3c2Cl)cc1` stands 88.4% (active); under `Oc1c(Cl)cc(Cl)c(Cl)c1Cc1c(O)c(Cl)cc(Cl)c1Cl`, -117%; under `CO[C@@H]1CN(C)C(=O)c2cc(NC(=O)C3CC3)ccc2OC[C@H](C)N(C(=O)CN2CCOCC2)C[C@@H]1C`, -0.34%.
For the molecule `COc1ccc(-n2c(SCC(=O)NC3CCCC3)nnc2-c2ccncc2)cc1`, the inhibition is 3.8%.
Under `CCOC(=O)c1csc(NC(=O)C2CCCN(S(=O)(=O)c3ccc(Cl)s3)C2)n1` (stereo unspecified) stands -51.6%; under `CCn1c(=O)n2n(c1=O)[C@@]1(C=C3CCCC[C@H]32)N=C(NC(=O)c2ccccc2)N(Cc2ccccc2)[C@H]1Cc1ccccc1`, 5.91%; under `COCCCn1c(SCC(=O)Nc2oc(C)c3c(C)n[nH]c(=O)c23)nc2sc3c(c2c1=O)CCC3`, -0.16%.
Regarding `Nc1ncnc2c1ncn2[C@@H]1O[C@H](CNS(=O)(=O)c2ccc(-c3ccno3)s2)[C@@H](O)[C@H]1O`, the inhibition is -3.46%.
Then `CCOc1ccccc1NS(=O)(=O)c1c[nH]c(C(=O)OC)c1`, with -5.46%; and `O=C(C(=O)N1CCC(CNC(=O)c2cccnc2Cl)CC1)c1cccs1`, with 2.01%; and `CCCCCCSc1ccc(-c2nc3ccc(Cl)cn3c2NCc2ccccc2)cc1`, with 30.7% (active).
Then `O=C(Nc1cc(Cl)cc(Cl)c1)OCCN1CCCC12CCC(c1ccccc1)CC2` (stereo unspecified), with 2.15%; and `OC(c1ccccc1)(c1ccccc1)C1CCN(CCCOc2ccc(-c3ccsc3)cc2)CC1`, with 13.8%; and `COc1ccc(Cc2nc3ccc(C(=O)N4CCC(N(C)C)C4)cc3o2)cc1` (stereo unspecified), with -2.59%.
Under `CCCCCCN1CCS(=O)(=O)N(Cc2ccc(C(F)(F)F)cc2)C(C(=O)OC)C1` (stereo unspecified) stands -4.07%.
Take `O=C1c2ccccc2C(=O)C1C(=O)C1CC1`: the inhibition was 10.5%.
On to `Clc1ccc(C2=CSC3=Nc4cccc5cccc(c45)N23)cc1`, for which the inhibition is 38.4% (active).
Under `CCOc1c(Br)cc(/C=C2\C(=O)N(CCC#N)N=C2C)cc1OC` stands -10.7%; under `COc1cc(/C=C/C(=O)O)cc(S(=O)(=O)Nc2ccccc2C(=O)NCCc2ccccc2)c1OC`, 6.19%.
`COc1ccc2c(C(C)c3ccc(N)cc3)cn(C)c2c1` (stereo unspecified): the inhibition is -3.15%.
Under `Cc1ccc(S(=O)(=O)/N=C2\C=C(NS(=O)(=O)c3ccc(C)cc3)C(=O)c3ccccc32)cc1` stands 40.1% (active); under `O=C(NCC1COc2ccccc2O1)c1ccc(NC(=O)c2cc(F)ccc2F)cc1` (stereo unspecified), 5.07%; under `O=C(CSc1nc2ccccc2s1)N=Nc1c(O)[nH]c2ccccc12`, -11.2%.
With `O=Nc1c(O)cc(O)c2ccccc12`, the inhibition was 55.7% (active).
As for `O=C(CSc1nc2c(c(=O)[nH]1)CCCC2)N1CCCCC1`, the inhibition is 0.85%.
